# Rows were chosen to be rich in hits. Some 2.9% of all compounds tested hit in one or more screens of this group.
# NALP3 yeast inh: blocks the NALP3 inflammasome reconstituted in yeast; Yeast reconstituted NLRP3/ASC/caspase-1, beta-gal luminescence, 24 h; inhibition, % at 10 µM; hit rate 0.39% among 330,000;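 active means inhibition of 50% or more; inactive means inhibition below 50%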;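 further: plate controls were induced DMSO wells for no effect and uninduced yeast grown without galactose for full effect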
# NALP1 yeast inh: NALP1 inhibition; S. cerevisiae NALP1/ASC/caspase-1 growth, X-gal OD620, 72 h; inhibition, % at 10 µM; hit rate 0.61% among 280,000; AID 2071; in the data active means inhibition mostly above about 24%, no sharp cut-off; inactive means mostly below about 32%
# IMP-1 inhibitor: inhibitors of Pseudomonas aeruginosa IMP-1 metallo-beta-lactamase. purified IMP-1, nitrocefin hydrolysis, epi-absorbance fluorescence. inhibition, % at 5.6 µM. hit rate 0.45% among 290,000;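 active means inhibition above the mean plus 3 SD of all compounds in the same screening run, cut at about 4.5% in these data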;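 further: 0% = IMP-1 with DMSO and 100% = DMSO wells lacking enzyme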
#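 System: purified IMP-1; amount: IMP-1 0.2 nM before substrate addition; compound: single dose, 5.6 µM; times: 25 °C, 15 min preincubation, 25 min reaction; signal: Epi-absorbance via hydrolysed-nitrocefin quenching of white-plate fluorescence, 480/530 nm, EDTA stop; benchmarks: DMSO with and without IMP-1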
# VIM-2 inhibitor: inhibitors of Pseudomonas aeruginosa VIM-2 metallo-beta-lactamase. AID 1527. inhibition, % at 5.6 µM. hit rate 0.89% among 290,000. purified VIM-2, nitrocefin hydrolysis, epi-absorbance fluorescence;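 active means inhibition above the mean of all tested compounds plus 3 SD, cutoff set per screening run, cut at about 7.5% in these data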;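 further: red hydrolysis product quenches plate fluorescence so inhibitors raise well fluorescence; 0% = enzyme with DMSO and 100% = DMSO without enzyme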
# PolyA inh: blocks polyadenylation in yeast reporter cells; S. cerevisiae SKY197-pL101 polyadenylation reporter, beta-gal luminescence; efflux-impaired pdr1/pdr3 knockout yeast; score 100 = 6 SD above DMSO; activity score, % at 12 µM; hit rate 0.02% among 300,000; AID 1875;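 active means lowest replicate activity score at least 50, where 100 means six control SD above control mean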;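 further: yeast exposed to compound for 9 h at 30 °C; higher score means more reporter readthrough which indicates perturbed polyadenylation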
# SUMO Mot1 rescue: inhibitors of SUMOylation pathway: yeast Mot1-301 growth rescue | AID 2716 | S. cerevisiae Mot1-301 growth rescue, ATP luminescence, 38.5C; percent above DMSO median, 100 means doubled | hit rate 1% among 320,000 | growth rescue, % at 18.8 µM;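 active means every valid replicate shows activation above 250% relative to neutral control wells; inactive means the rest, any valid replicate at or below 250%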;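 further: OY570 slx delta 5 strain wells were the positive control but not used for scaling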
# Yeast Mot1 SUMO: SUMO pathway inhibitors in yeast Mot1-301 growth; 2,300 tested, under 10 active; AID 493004; S. cerevisiae Mot1-301 galactose growth, ATP luminescence, 24 h; -100 = growth of slx-deleted rescue strain; shares compounds with SUMO Mot1 rescue; growth activity, percent, % at 42 µM;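 active means Signal drops as the depositor expects, and the fitted half-maximal dose is no more than ten times the top valid tested dose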;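 further: more negative values mean stronger growth rescue toward the control strain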
# * = called active by the depositor; / = no result shown; + = active, no number; ! = not active in a repeat; [ ] = remark or other dose.
SMILES,NALP3 yeast inh,NALP1 yeast inh,IMP-1 inhibitor,VIM-2 inhibitor,PolyA inh,SUMO Mot1 rescue,Yeast Mot1 SUMO
CN1CCN(C(=O)c2ccc(-c3ccccc3)cc2)CC1,7,18,0,1,6,7,/
O=C(COC(=O)CNC(=O)c1ccc(Cl)cc1)Nc1ncc(C(F)(F)F)cc1Cl,-1,18,-3,-4,-4,596*,0
CCC(C)Nc1nc(-c2cccc(OC)c2O)nc2ccccc12 (stereo unspecified),15,15,-2,2,-36,4,/
O=S(=O)(c1cccc(S(=O)(=O)N2CCC(N3CCCCC3)CC2)c1)N1CCOCC1,/,10,-2,0,-7,/,/
CC(C)n1c(CN(C)c2ccccc2)nc2ccccc21,11,-7,0,-1,-26,875*,0
COc1ccccc1C(=O)OCC(=O)NC(=O)NCc1ccccc1,26,23,-3,-3,-3,891*,1
COc1ccc(S(=O)(=O)N2CCC(C(=O)NCCN3CCOCC3)CC2)cc1C,17,26,-2,0,11,9,/
COc1ccccc1CNC(=O)CN(c1ccc(C)cc1)S(=O)(=O)c1c(C)n[nH]c1C,19,4,-3,-1,-10,912*,-1
COc1ccc(C2=NOC(Cn3nc(C(=O)NCc4ccc(C)cc4)cc3-c3ccccc3)C2)cc1 (stereo unspecified),27,/,/,/,1,-4,/
N#Cc1ccccc1OCC(=O)NNC(=O)CCNC(=O)c1ccccc1,18,/,/,/,/,-7,/
CCCCN(C/C=C/c1ccccc1OC)Cc1ccccc1,10,-10,-2,-4,16,529*,0
Cc1ccc(NC(=O)CSCC(=O)Nc2ccccc2C(=O)NC2CC2)cc1,2,/,/,/,/,/,/
Cc1ccc(C(=O)NNc2ncnc3c2cnn3C)cc1,0,-21,-3,-2,5,+,0
Cc1ccc(S(=O)(=O)NC2CCCCCCC2)cc1,32,6,0,-1,4,454*,1
CC(=O)N1CCN(c2ccc(NCc3ccc(-c4cccc(Cl)c4)o3)cc2)CC1,21,/,/,/,/,43,/
O=c1[nH]c(CN2CCN(CCO)CC2)nc2ccccc12,2,16,-3,-3,23,587*,0
O=C(CCC(=O)OC(C(=O)c1ccccc1)c1ccccc1)Nc1ccccc1 (stereo unspecified),-58,-10,-2,-2,3,415*,-1[21 µM]
CCC1CCCCN1C(=O)CSc1nnc(CNC(=O)c2ccco2)o1 (stereo unspecified),2,1,-3,-2,-1,361*,0
COc1ccc(-n2cnc3cc(C(=O)NCCN4CCOCC4)ccc32)cc1,11,5,-2,-2,-15,-4,/
O=C(CCN1C(=O)C2CC=CCC2C1=O)Nc1cc(C(F)(F)F)ccc1N1CCCC1 (stereo unspecified),31,/,/,/,1,-5,/
CCOc1ccc(N2CC(C(=O)OC)CC2=O)cc1 (stereo unspecified),13,/,-3,-2,18,385*,-1
COc1ccc(NC(=O)c2cc(C)no2)cc1Cl,27,14,-2,1,-4,432*,0
CCCCCC(=O)NNC1=NCC(Cc2cccc(Cl)c2)S1 (stereo unspecified),-5,-18,-1,-1,-5,734*,1
CN(c1ccccc1)S(=O)(=O)c1ccc(C(=O)NCC2CCCO2)cc1 (stereo unspecified),0,-4,-5,-1,-3,451*,0[21 µM]
Cn1c(CN2CCOCC2)nnc1SCC(=O)Nc1cc(Cl)ccc1Cl,21,31,1,-2,3,611*,2
SMILES,NALP3 yeast inh,NALP1 yeast inh,IMP-1 inhibitor,VIM-2 inhibitor,PolyA inh,SUMO Mot1 rescue,Yeast Mot1 SUMO
Cc1ccc(C)c(NC(NC(=O)c2ccccn2)C(Cl)(Cl)Cl)c1 (stereo unspecified),-18,0,-1,-2,-15,982*,0
Cc1cc(C(=O)NNC(=O)c2ccc(F)cc2)c(C)s1,19,/,/,/,/,5,/
CN/C(=C/[N+](=O)[O-])NCCSCc1ccc(CN(C)C)o1,10,11,-2,-3,2,860*!,0
CCc1ccc(N2C(=O)CC(N3CCC(C(=O)OC)CC3)C2=O)cc1 (stereo unspecified),15,13,-2,-3,-14,491*,-1
Cc1cccc(-c2nn(-c3ccccc3)cc2C(=O)N(C)CC(=O)Nc2ccc(N3CCOCC3)cc2)c1,2,/,/,/,-1,24,/
COc1cc(SC)ccc1C(=O)N1CCCCCC1,19,22,-3,-4,5,+,0
Cc1nc2cc(OCc3cc(C(=O)NC(C)c4cnn(C)c4)no3)ccc2s1 (stereo unspecified),19,28,-4,0,-22,-4,/
O=S(=O)(NCCOc1ccccc1)c1ccc2ccccc2c1,-3,-5,-2,-2,-4,-8,/
O=C(NCCN1CCCCC1)Nc1ccc(F)cc1F,10,8,-3,-2,-10,-14,/
CCOC(=O)Cn1c(=O)oc2cc(S(=O)(=O)Nc3c(C)cc(C)cc3C)ccc21,20,-16,-3,-1,/,7,/
CCN[C@H]1CN(CCCOC)S(=O)(=O)c2sc(S(N)(=O)=O)cc21,-9,/,/,/,/,8,/
CC(=O)c1cc(N2CCOCC2)ccc1[N+](=O)[O-],/,0,-1,-2,0,/,/
Cc1cc(C)c(S(=O)(=O)N2CCCC(C(=O)NC3CC3)C2)c(C)c1 (stereo unspecified),9,11,-2,-1,-14,1,/
COc1ccc(CCNC(=O)Nc2ccc(F)cc2F)cc1OC,28,6,-3,-1,20,-13,/
CC(C#N)Sc1nnc(-c2ccccc2F)n1C1CC1 (stereo unspecified),19,-7,-4,-1,-3,16,/
CC(C)Cc1nnc(NC(=O)CCC(=O)N2CC(C)CC(C)C2)s1 (stereo unspecified),13,4,-1,-1,-16,276,/
O=C(Nc1ccc(F)cc1)c1cc2ccccc2o1,24,26,0,1,-4,-8,/
CCc1nnc2c(N(C)S(=O)(=O)c3ccc(C)cc3)nc3ccccc3n12,18,13,-3,0,17,13,/
CN(C)c1ccc(C(=O)N2CCCC(CCC(=O)N3CCN(c4ccccn4)CC3)C2)cc1 (stereo unspecified),12,-6,-1,-3,-8,554*,0
N#C/C(=C\Nc1ccc2c(c1)OCCO2)c1nc2ccccc2[nH]1,18,11,0,-4,-37,935*,-1
Cc1cc(=O)n2[nH]c(-c3ccc(F)cc3)nc2n1,9,2,-1,0,-2,551*,0
Cc1ccc(C(=O)O)cc1[N+](=O)[O-],-1,/,/,/,/,365*,-1
COc1ccccc1CC(=O)N1CCOCC1,15,15,-1,-1,-15,878*,0
O=C(c1cc(N2C(=O)C3C4CCC(C4)C3C2=O)ccc1Cl)N1CCN(c2ccccc2)CC1 (stereo unspecified),14,21,-2,-2,4,+,1
